Activity calls are given as the source filed them. No cut-off for these calls is given here.
Assays:
[1] = tested on: Human immunodeficiency virus 1; test: Antiviral activity against VSV-G pseudotyped HIV1 lentiviral particles infected in human HeLa cells incubated for 48 hrs by spectrofluorometry; assay type: functional, organism-based
[2] = Selectivity index, ratio of CC50 for human HeLa cells to IC50 for Plasmodium falciparum 3D7 ring stage cells; assay type: functional
Method in brief: (§1)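 Ratio of HeLa MTT CC50 to Malstat IC50 against the stated P. falciparum strain (ring-stage, triplicate, 1% parasitemia).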

HeLa = test: Cytotoxicity against human HeLa cells by MTT assay; assay type: cell-based
Method in brief: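 MTT reduction assay on HeLa cells (DMEM, 10% heat-inactivated FCS) with serial dilutions; CC50 taken as concentration giving 50% growth inhibition, ± SEM.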

[3] = Selectivity index, ratio of CC50 for human HeLa cells to IC50 for Plasmodium falciparum Dd2 ring stage cells; assay type: functional; method in brief: as §1
Plasmodium falciparum [4] = test: Antiplasmodial activity against Plasmodium falciparum 3D7 ring stage cells assessed as reduction parasitemia by Malstat assay; assay type: functional, organism-based
Plasmodium falciparum [5] = test: Antiplasmodial activity against drug resistant Plasmodium falciparum Dd2 ring stage cells assessed as reduction parasitemia by Malstat assay; assay type: functional, organism-based
Plasmodium falciparum [6] = test: Antiplasmodial activity against Plasmodium falciparum NF54 assessed as reduction in stage IV and V gametocyte formation at IC50 level incubated for 48 hrs measured 7 days post compound wash by Giemsa staining; assay type: functional, organism-based
[7] = Selectivity index, ratio of CC50 for human HeLa cells to IC50 for VSV-G pseudotyped HIV1 lentiviral particles; assay type: functional
Method in brief: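 Ratio of HeLa MTT CC50 to IC50 in the 48 h VSV-G-pseudotyped HIV-1 reporter assay in HeLa cells.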

Mus musculus = test: Toxicity in Plasmodium […] N infected in C57/BL6 mouse assessed as parasitemia at 20 mg/kg, po dosed 30 mins post parasite infection and same dose repeated on days 1, 2 and 3 post infection measured on parasitemia day 2 to 7; assay type: organism-based; set-up: dose 20 mg/kg, route oral; conditions: in vivo, 0.5 h
Method in brief: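 Infected mice dosed orally at 20 mg/kg on days 0–3 (first dose 30 min after intraperitoneal infection); death of treated infected mice before day 6 counted as toxic death; parasitemia followed on Giemsa smears to day 7.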

[8] = Cmax in C57/BL6 mouse plasma at 20 mg/kg, po dissolved in Pheroid formulation; assay type: ADME, organism-based; set-up: dose 20 mg/kg, route oral
Method in brief: (§2)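 Male C57/BL6 mice given 20 mg/kg by oral gavage (200 µl) in 10% DMSO (resuspended precipitate) or Pheroid vesicles; tail blood at 30–480 min (DMSO) or 10–420 min (Pheroid), plasma separated; parent, AZT and DHA quantified by LC–MS/MS after acetonitrile extraction with deoxythymidine internal standard, calibration in plasma.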

Blood [9] = test: Drug metabolism in C57/BL6 mouse blood assessed as dihydroartemisinin level at 20 mg/kg, po dissolved in 10% DMSO; assay type: ADME, organism-based; set-up: dose 20 mg/kg, route oral; conditions: in vivo; method in brief: as §2
Blood [10] = test: Drug metabolism in C57/BL6 mouse blood assessed as azidothymidine level at 20 mg/kg, po dissolved in 10% DMSO; assay type: ADME, organism-based; set-up: dose 20 mg/kg, route oral; conditions: in vivo; method in brief: as §2
[11] = Prodrug release in buffer assessed as dihydroartemisinin level; assay type: physicochemical
[12] = tested on: Human immunodeficiency virus 1; test: Antiviral activity against HIV1 NL43 infected din human MT4 cells pre-incubated in presence of compound for 48 hrs followed by TZM cells infection with compound treated virus supernatant by X-gal staining based microscopy; assay type: functional, organism-based; conditions: Human immunodeficiency virus 1, NL43, TZM
Method in brief: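 MT4 co-culture with NL43 HIV-1 preincubated 4 h at 37 °C, then compounds in DMSO added at six concentrations for 48 h; cell-free supernatant used to infect TZM cells in triplicate; after 2 days cells fixed (acetone/ethanol), X-Gal stained 2–4 h, blue cells counted; uninfected and untreated-infected wells set as 100% and 0% activity.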

Plasma [13] = test: Drug metabolism in C57/BL6 mouse plasma assessed as dihydroartemisinin level at 20 mg/kg, po dissolved in Pheroid formulation; assay type: ADME, organism-based; set-up: dose 20 mg/kg, route oral; conditions: in vivo; method in brief: as §2
[14] = Drug metabolism in C57/BL6 mouse liver microsomes measured after 15 mins; assay type: ADME, Microsome; conditions: read-out: Drug metabolism
Method in brief: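 Compound at 1 µM final incubated at 37 °C with mouse liver microsomes (0.2 mg/ml protein) in phosphate buffer pH 7.4; started with 1 mM NADPH; aliquots at 0, 15, 30, 45 min quenched in cold acetonitrile; parent remaining (% of time zero) and released AZT/DHA measured by LC–MS/MS.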

Plasma [15] = test: Drug metabolism in C57/BL6 mouse plasma assessed as azidothymidine level at 20 mg/kg, po dissolved in 10% DMSO; assay type: ADME, organism-based; set-up: dose 20 mg/kg, route oral; conditions: in vivo; method in brief: as §2
Plasma [16] = test: Drug metabolism in C57/BL6 mouse plasma assessed as azidothymidine level at 20 mg/kg, po dissolved in Pheroid formulation; assay type: ADME, organism-based; set-up: dose 20 mg/kg, route oral; conditions: in vivo; method in brief: as §2
[17] = Prodrug release in buffer assessed as azidothymidine level; assay type: physicochemical
Blood [18] = test: Drug metabolism in C57/BL6 mouse blood assessed as azidothymidine level at 20 mg/kg, po dissolved in Pheroid formulation; assay type: ADME, organism-based; set-up: dose 20 mg/kg, route oral; conditions: in vivo; method in brief: as §2
Plasma [19] = test: Drug metabolism in C57/BL6 mouse plasma assessed as dihydroartemisinin level at 20 mg/kg, po dissolved in 10% DMSO; assay type: ADME, organism-based; set-up: dose 20 mg/kg, route oral; conditions: in vivo; method in brief: as §2
Blood [20] = test: Drug metabolism in C57/BL6 mouse blood assessed as dihydroartemisinin level at 20 mg/kg, po dissolved in Pheroid formulation; assay type: ADME, organism-based; set-up: dose 20 mg/kg, route oral; conditions: in vivo; method in brief: as §2
[21] = Plasmodium falciparum, 3D7, read-out: IC50
[22] = Human immunodeficiency virus 1, HeLa, 48 h, read-out: IC50

Compound	IC50 ([1]; hela)	Ratio CC50/IC50 [2]	IC50 (HeLa) [µM]	Ratio CC50/IC50 [3]	IC50 (Plasmodium falciparum [4]; [21]) [µM]	IC50 (Plasmodium falciparum [5]) [µM]	IC50 [1, 22] [µM]	Ratio CC50/IC50 [7]	also measured
CCOC(=O)C(=O)N[C@H]1C[C@H](n2cc(C)c(=O)[nH]c2=O)O[C@@H]1CO[Si](c1ccccc1)(c1ccccc1)C(C)(C)C	Not Active	5.75	64	5.3	11.1	12.1			
OCc1cccc(Nc2ccnc3cc(Cl)ccc23)c1	Not Active	>70.4	> 100	>68.5	1.42	1.46			
Cc1cn([C@H]2C[C@H](NC(=O)NCCNc3ccnc4cc(Cl)ccc34)[C@@H](CO[Si](c3ccccc3)(c3ccccc3)C(C)(C)C)O2)c(=O)[nH]c1=O	Not Active	64.3	23.8	69.9	0.37	0.34			
OCCNc1ccnc2cc(Cl)ccc12	Not Active	>45.5	> 100	>58.1	2.2	1.72			
COc1cc(NC(C)CCCN)c2ncccc2c1 (stereo not drawn)									inhibition (Plasmodium falciparum [6]): Active
NCCNc1ccnc2cc(Cl)ccc12	Not Active	2114.7	63.4	275.8	0.03				
Cc1cn([C@H]2C[C@H](NC(=O)NCCCCCNc3ccnc4cc(Cl)ccc34)[C@@H](CO)O2)c(=O)[nH]c1=O	Not Active	>19.3	> 100	>12.5	5.18	8.02			
CCN(CC)CCCC(C)Nc1ccnc2cc(Cl)ccc12 (stereo not drawn) [CHLOROQUINE]			> 100				12.5		
Cc1cn([C@H]2C[C@H](NC(=O)CC3CCC4(CC3)OOC3(OO4)C4CC5CC(C4)CC3C5)[C@@H](CO[Si](c3ccccc3)(c3ccccc3)C(C)(C)C)O2)c(=O)[nH]c1=O (stereo partly drawn)	Not Active	>370.4	> 100	>526.3	0.27	0.19			
Cc1cn([C@H]2C[C@H](N=[N+]=[N-])[C@@H](CO)O2)c(=O)n(CCNc2ccnc3cc(Cl)ccc23)c1=O		>217.4	> 100	>153.8	0.46	0.65	7.15	>14	
NCCCCCNc1ccnc2cc(Cl)ccc12	Not Active	>435.7	56.6	>246.3	0.13	0.23			
Cc1cn([C@H]2C[C@H](N=[N+]=[N-])[C@@H](CO)O2)c(=O)[nH]c1=O [ZIDOVUDINE]			> 100				0.04		IC50 (Plasmodium falciparum [4]): Not Active
Cc1nnc(C(=O)NC(C)(C)c2nc(C(=O)NCc3ccc(F)cc3)c(O)c(=O)n2C)o1 [RALTEGRAVIR]			> 100				0.01	>10000	IC50 (Plasmodium falciparum [4]): Not Active
Cc1cn([C@H]2C[C@H](NC(=O)CC3CCC4(CC3)OOC3(OO4)C4CC5CC(C4)CC3C5)[C@@H](CO)O2)c(=O)[nH]c1=O (stereo partly drawn)	Not Active	106.3	23.4	233.8	0.22	0.1			
C[C@H]1[C@@H](O)O[C@@H]2O[C@@]3(C)CC[C@H]4[C@H](C)CC[C@@H]1[C@@]24OO3 [ARTENIMOL]	Not Active	>3333.3	> 100		0.03	0.01			inhibition (Plasmodium falciparum [6]): Active
Cc1cn([C@H]2C[C@H](NC(=O)NCCNc3ccnc4cc(Cl)ccc34)[C@@H](CO)O2)c(=O)[nH]c1=O	Not Active	>28.3	> 100	>3.2	3.53	31.6			
Cc1cn([C@H]2C[C@H](n3cc(CO[C@H]4O[C@@H]5O[C@@]6(C)CC[C@H]7[C@H](C)CC[C@@H]([C@H]4C)[C@@]57OO6)nn3)[C@@H](CO)O2)c(=O)[nH]c1=O		>370.4	> 100	>1000	0.27	0.1	11.1	>9	
Cc1cn([C@H]2C[C@H](N=[N+]=[N-])[C@@H](CO)O2)c(=O)n(Cc2cccc(Nc3ccnc4cc(Cl)ccc34)c2)c1=O		>625	> 100	>454.5	0.16	0.22	1.76	>56.8	
Cc1cn([C@H]2C[C@H](NC(=O)NCCCCCNc3ccnc4cc(Cl)ccc34)[C@@H](CO[Si](c3ccccc3)(c3ccccc3)C(C)(C)C)O2)c(=O)[nH]c1=O		62.3	36.1	451.6	0.58	0.08	7.92	4.6	
Cc1cn([C@H]2C[C@H](NC(=O)C(=O)NCCCCCNc3ccnc4cc(Cl)ccc34)[C@@H](CO[Si](c3ccccc3)(c3ccccc3)C(C)(C)C)O2)c(=O)[nH]c1=O		75.4	28.7	358.1	0.38	0.08	0.9	31.8	
Cc1cn([C@H]2C[C@H](NC(=O)C(=O)NCCCCCNc3ccnc4cc(Cl)ccc34)[C@@H](CO)O2)c(=O)[nH]c1=O	Not Active	>51.5	> 100	>9.5	1.94	10.6			
Cc1cn([C@H]2C[C@H](N=[N+]=[N-])[C@@H](CO[C@H]3O[C@@H]4O[C@@]5(C)CC[C@H]6[C@H](C)CC[C@@H]([C@H]3C)[C@@]46OO5)O2)c(=O)[nH]c1=O		>3333.3	> 100	>10000	0.03	0.01	2.86	>35	Activity (Mus musculus): Non-toxic; inhibition (Plasmodium falciparum [6]): Active; Cmax [8]: 40 ng/mL; Drug metabolism (Blood [9]): Not Active; Drug metabolism (Blood [10]): Active; Drug metabolism [11]: Not Active; IC50 [12]: 0.485 µM; Drug metabolism (Plasma [13]): Active; metabolised at 0.25 h [14]: > 90%; Drug metabolism (Plasma [15]): Not Active; Drug metabolism (Plasma [16]): Active; Drug metabolism [17]: Active; Drug metabolism (Blood [18]): Active; Drug metabolism (Plasma [19]): Active; Drug metabolism (Blood [20]): Not Active
